ChEMBL document CHEMBL4014329, “Selective Inhibition of Escherichia coli RNA and DNA Topoisomerase I by Hoechst 33258 Derived Mono- and Bisbenzimidazoles” (J Med Chem, 2017)
Values after ≈ are worked out from the molar mass of the structure shown. Active and inactive are the calls of the source. The calls are words filed in the database; no cut-off is given here.

Legend:
[1] = tested on: Enterococcus faecium; test: Antibacterial activity against Enterococcus faecium BM4105RF after 24 hrs by microbroth dilution method; type: functional
How it was run: (§1)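 Mueller-Hinton broth cultures grown at 37 °C with shaking to log phase, pelleted, resuspended in 0.85% saline to OD625 0.1. Broth microdilution per CLSI guidelines, final inoculum 5 × 10^5 CFU/mL, in triplicate, 24 h at 37 °C. Growth read as OD625. MIC is the lowest concentration giving complete growth inhibition versus untreated controls.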

[2] = tested on: Enterococcus faecalis; test: Antibacterial activity against Enterococcus faecalis ATCC 29212 after 24 hrs by microbroth dilution method; type: functional; conditions: ATCC 29212, 24 h
How it was run: (§2)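 Microbroth dilution per CLSI guidelines. Organisms grown in Mueller−Hinton broth at 37 °C with shaking to log phase, pelleted, resuspended in 0.85% saline to OD625 0.1. Final inoculum 5 × 10^5 CFU/mL; triplicate; 24 h at 37 °C. OD625 read; MIC = lowest concentration completely inhibiting growth versus untreated controls.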

[3] = tested on: Staphylococcus epidermidis; test: Antibacterial activity against Staphylococcus epidermidis ATCC 12384 after 24 hrs by microbroth dilution method; type: functional; conditions: ATCC 12384, 24 h; how it was run: as §2
[4] = tested on: Staphylococcus aureus; test: Antibacterial activity against Staphylococcus aureus ATCC 33591 after 24 hrs by microbroth dilution method; type: functional; conditions: ATCC 33591, 24 h; how it was run: as §2
[5] = tested on: Staphylococcus aureus; test: Antibacterial activity against methicillin-resistant Staphylococcus aureus A960649 after 24 hrs by microbroth dilution method; type: functional; conditions: A960649, 24 h; how it was run: as §1
[6] = tested on: Staphylococcus aureus; test: Antibacterial activity against Staphylococcus aureus ATCC 29213 after 24 hrs by microbroth dilution method; type: functional; conditions: ATCC 29213, 24 h; how it was run: as §2
[7] = Binding affinity to dA60.dT60 B-DNA duplex (unknown origin) assessed as change in melting temperature at 10 uM by UV-vis spectrophotometric analysis
How it was run: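 UV melting of dA60·dT60 at 1 μM/duplex with compound at 10 μM. Buffer 10 mM sodium cacodylate, 0.1 mM EDTA, 100 mM NaCl, pH 7.0; duplex pre-annealed from 95 °C. Compound stocks in DMSO diluted into buffer. Heating at 0.2 °C/min, monitored at 260 nm, points every 1.0 °C; Tm taken from derivatives.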

[8] = tested on: Staphylococcus aureus; test: Antibacterial activity against methicillin-resistant Staphylococcus aureus 33591 after 24 hrs by microbroth dilution method; type: functional; conditions: Staphylococcus aureus, 33591, 24 h; how it was run: as §1
[9] = tested on: Shigella flexneri; test: Antibacterial activity against Shigella flexneri 2457NR517 after 24 hrs by microbroth dilution method; type: functional; conditions: 2457NR517, 24 h; how it was run: as §1
[10] = tested on: Escherichia coli; test: Antibacterial activity against Escherichia coli ATCC 25922 after 24 hrs by microbroth dilution method; type: functional; conditions: ATCC 25922, 24 h; how it was run: as §2
[11] = tested on: Escherichia coli; test: Antibacterial activity against Escherichia coli K-12 after 24 hrs by microbroth dilution method; type: functional; conditions: K-12, 24 h; how it was run: as §2
[12] = tested on: Acinetobacter baumannii; test: Antibacterial activity against Acinetobacter baumannii ATCC 19606 after 24 hrs by microbroth dilution method; type: functional; conditions: ATCC 19606 = CIP 70.34 = JCM 6841, 24 h; how it was run: as §2
[13] = tested on: Pseudomonas aeruginosa; test: Antibacterial activity against Pseudomonas aeruginosa ATCC 27853 after 24 hrs by microbroth dilution method; type: functional; conditions: ATCC 27853, 24 h; how it was run: as §2
[14] = tested on: Klebsiella pneumoniae; test: Antibacterial activity against Klebsiella pneumoniae NR15410 after 24 hrs by microbroth dilution method; type: functional; conditions: NR15410, 24 h; how it was run: as §2
[15] = tested on: Enterobacter cloacae; test: Antibacterial activity against Enterobacter cloacae ATCC 13047 after 24 hrs by microbroth dilution method; type: functional; conditions: ATCC 13047, 24 h; how it was run: as §2
[16] = tested on: Citrobacter freundii; test: Antibacterial activity against Citrobacter freundii 4747CFAA after 24 hrs by microbroth dilution method; type: functional; how it was run: as §2
[17] = Binding affinity to dA60.dT60 B-DNA duplex (unknown origin) assessed as induction of biphasic transition at <5 uM by UV-vis spectrophotometric analysis

Row | Structure (SMILES) | MIC [1] [µg/mL] | MIC [2] [µg/mL] | MIC [3] [µg/mL] | MIC [4] [µg/mL] | MIC [5] [µg/mL] | MIC [6] [µg/mL] | ΔTm [7] [°C] | MIC [8] [µg/mL] | MIC [9] [µg/mL] | MIC [10] [µg/mL] | MIC [11] [µg/mL] | MIC [12] [µg/mL] | MIC [13] [µg/mL] | MIC [14] [µg/mL] | MIC [15] [µg/mL] | MIC [16] [µg/mL] | Activity [17]
1 | CCOc1ccc(-c2nc3ccc(N4CCN(C)CC4)cc3[nH]2)cc1 | > 32 | 16 (≈ 47.6 µM) | > 32 | 16 to 32 (≈ 47.6 to 95.1 µM) | > 32 | 16 to 32 (≈ 47.6 to 95.1 µM) | 1.7 | > 32 | > 32 | 16 (≈ 47.6 µM) | 16 (≈ 47.6 µM) | > 32 | 16 (≈ 47.6 µM) | > 32 | > 32 | > 32 | Active
2 | CN1CCN(c2ccc3nc(-c4ccc(OCCCN)cc4)[nH]c3c2)CC1 | > 32 | > 32 | > 32 | > 32 | > 32 | > 32 | 3.3 | > 32 | > 32 | > 32 | > 32 | > 32 | > 32 | > 32 | > 32 | > 32 | Active
3 | C#CCOCCCCCCOc1ccc(-c2nc3ccc(N4CCN(C)CC4)cc3[nH]2)cc1 | > 32 | 16 to 32 (≈ 35.8 to 71.7 µM) | > 32 | 16 to 32 (≈ 35.8 to 71.7 µM) | > 32 | 16 to 32 (≈ 35.8 to 71.7 µM) | 1.4 | > 32 | > 32 | 16 (≈ 35.8 µM) | 16 (≈ 35.8 µM) | > 32 | 16 (≈ 35.8 µM) | > 32 | > 32 | > 32 | Active
4 | C#CCCCCCCc1cn(CCOc2ccc(-c3nc4ccc(N5CCN(C)CC5)cc4[nH]3)cc2)nn1 | > 32 | 16 to 32 (≈ 31.3 to 62.5 µM) | > 32 | 16 to 32 (≈ 31.3 to 62.5 µM) | – | 16 to 32 (≈ 31.3 to 62.5 µM) | 0.5 | – | > 32 | 16 (≈ 31.3 µM) | 16 (≈ 31.3 µM) | > 32 | 16 (≈ 31.3 µM) | > 32 | > 32 | > 32 | Active
5 | C#CCOc1ccc(-c2nc3ccc(N4CCN(C)CC4)cc3[nH]2)cc1 | > 32 | 16 to 32 (≈ 46.2 to 92.4 µM) | > 32 | 16 to 32 (≈ 46.2 to 92.4 µM) | > 32 | ≥ 32 | 2.6 | > 32 | > 32 | 16 (≈ 46.2 µM) | 16 (≈ 46.2 µM) | > 32 | 16 (≈ 46.2 µM) | > 32 | > 32 | > 32 | Active
6 | CN1CCN(c2ccc3nc(-c4ccc(OCCCNC(=O)OC(C)(C)C)cc4)[nH]c3c2)CC1 | > 32 | 16 to 32 (≈ 34.4 to 68.7 µM) | > 32 | 16 to 32 (≈ 34.4 to 68.7 µM) | > 32 | 16 to 32 (≈ 34.4 to 68.7 µM) | 1 | > 32 | > 32 | 16 (≈ 34.4 µM) | 16 (≈ 34.4 µM) | > 32 | 16 (≈ 34.4 µM) | > 32 | > 32 | > 32 | Active
7 | CN1CCN(c2ccc3nc(-c4ccc(OCCN=[N+]=[N-])cc4)[nH]c3c2)CC1 | > 32 | 16 to 32 (≈ 42.4 to 84.8 µM) | > 32 | 16 to 32 (≈ 42.4 to 84.8 µM) | > 32 | ≥ 32 | 1.9 | > 32 | > 32 | 16 (≈ 42.4 µM) | 16 (≈ 42.4 µM) | > 32 | 16 (≈ 42.4 µM) | > 32 | > 32 | > 32 | Active
8 | C#Cc1ccc(-c2cn(CCOc3ccc(-c4nc5ccc(N6CCN(C)CC6)cc5[nH]4)cc3)nn2)cc1 | > 32 | 16 to 32 (≈ 31.8 to 63.5 µM) | > 32 | 16 (≈ 31.8 µM) | > 32 | 16 to 32 (≈ 31.8 to 63.5 µM) | 1.9 | > 32 | > 32 | 16 (≈ 31.8 µM) | 16 (≈ 31.8 µM) | > 32 | 16 (≈ 31.8 µM) | > 32 | > 32 | > 32 | Active
9 | CN1CCN(c2cc(C(=O)O)c3nc(-c4ccc(O)cc4)[nH]c3c2)CC1 | – | > 32 | – | > 32 | – | > 32 | 0 | – | – | > 32 | > 32 | – | > 32 | – | – | – | Active
10 | CN1CCN(c2ccc3nc(-c4ccc(OCc5cn(CCN=[N+]=[N-])nn5)cc4)[nH]c3c2)CC1 | > 32 | 16 to 32 (≈ 34.9 to 69.8 µM) | > 32 | 16 to 32 (≈ 34.9 to 69.8 µM) | > 32 | 16 to 32 (≈ 34.9 to 69.8 µM) | 1.2 | > 32 | > 32 | 16 (≈ 34.9 µM) | 16 (≈ 34.9 µM) | > 32 | 16 (≈ 34.9 µM) | > 32 | > 32 | > 32 | Active
11 | Oc1ccc(-c2nc3ccccc3[nH]2)cc1 | > 32 | 16 (≈ 76.1 µM) | > 32 | 16 to 32 (≈ 76.1 to 152 µM) | > 32 | 16 to 32 (≈ 76.1 to 152 µM) | 0 | > 32 | > 32 | 16 (≈ 76.1 µM) | 16 (≈ 76.1 µM) | 16 to 32 (≈ 76.1 to 152 µM) | 16 (≈ 76.1 µM) | > 32 | > 32 | > 32 | Active
